What was measured:
[1] = system: Acinetobacter baumannii; test: Toxicity in Acinetobacter baumannii ATCC 17978 expressing mcr1 gene after 18 hrs by broth microdilution assay; type: organism-based
Outline: (§1)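 Single-agent MIC per CLSI broth microdilution. Cells from a 4–6 h culture in cation-adjusted Mueller-Hinton broth adjusted to 5 ×10^5 CFU/mL. Compound (DMSO stock) added to 200 μM top concentration and twofold serially diluted six times, with an untreated control row. Plates sealed and incubated stationary at 37°C for 18 h before MIC read.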

[2] = system: Acinetobacter baumannii; test: Toxicity in Acinetobacter baumannii 4106 after 18 hrs by broth microdilution assay; type: organism-based; details: in vitro; outline: as §1
[3] = system: Klebsiella pneumoniae; test: Toxicity in Klebsiella pneumoniae B9 after 18 hrs by broth microdilution assay; type: organism-based; outline: as §1
[4] = system: Klebsiella pneumoniae; test: Potentiation of colistin-induced antimicrobial activity against colistin-resistant Klebsiella pneumoniae B9 assessed as fold reduction in colistin MIC at 60 uM after 18 hrs by broth microdilution assay; type: functional
Outline: (§2)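 Checkerboard-style resensitization following adapted CLSI broth microdilution. Bacteria were grown 4–6 h in CAMHB and subcultured to 5×10^5 CFU/mL. Adjuvant was added from DMSO stock and held constant while colistin was serially diluted in the dosed subculture. Plates were incubated stationary at 37°C for 18 h, then MICs were read. Fold reduction was taken relative to the colistin MIC without adjuvant.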

[5] = system: Escherichia coli; test: Potentiation of colistin-induced antimicrobial activity against colistin-resistant Escherichia coli ATCC 25922 expressing mcr1 gene assessed as fold reduction in colistin MIC at 60 uM after 18 hrs by broth microdilution assay; type: functional; outline: as §2
[6] = system: Acinetobacter baumannii; test: Potentiation of colistin-induced antimicrobial activity against colistin-resistant Acinetobacter baumannii ATCC 17978 expressing mcr1 gene assessed as fold reduction in colistin MIC at 60 uM after 18 hrs by broth microdilution assay; type: functional; outline: as §2
[7] = system: Escherichia coli; test: Toxicity in Escherichia coli ATCC 25922 after 18 hrs by broth microdilution assay; type: organism-based; details: in vitro; outline: as §1
[8] = system: Acinetobacter baumannii; test: Potentiation of colistin-induced antimicrobial activity against colistin-resistant Acinetobacter baumannii 4106 assessed as fold reduction in colistin MIC at 60 uM after 18 hrs by broth microdilution assay; type: functional; outline: as §2

| SMILES | MIC [1] [µM] | MIC [2] [µM] | MIC [3] [µM] | fold change (FC) [4] | fold change (FC) [5] | fold change (FC) [6] | MIC [7] [µM] | fold change (FC) [8] |
| --- | --- | --- | --- | --- | --- | --- | --- | --- |
| O=C(NCCc1ccccn1)c1cc(Br)c(Br)[nH]1 | > 200 | > 200 | > 200 | 2 | 0 | 0 | > 200 | 0 |
| O=C(NC1Cc2ccccc2C1)c1cc(Br)c(Br)[nH]1 | > 200 | > 200 | > 200 | 0 | 0 | 0 | > 200 | 8 |
| O=C(NCCc1c[nH]c2ccccc12)c1ccccn1 |  |  |  | 0 | 0 | 0 |  | 8 |
| O=C(NCCc1c[nH]c2ccccc12)c1cc(Cl)c(Cl)[nH]1 |  |  |  | 1024 | 8 | 32 |  | 256 |
| O=C(NCc1c[nH]c2ccccc12)c1cc(I)c(I)[nH]1 |  |  |  | 0 | 0 | 0 |  | 0 |
| O=C(NCCc1c[nH]c2ccccc12)c1sccc1Br |  |  |  | 128 | 2 | 4 |  | 64 |
| O=C(NCCc1c[nH]c2ccccc12)c1cc(Cl)c[nH]1 |  |  |  | 8 | 2 | 2 |  | 16 |
| Cn1cc(CCNC(=O)c2cc(Br)c(Br)[nH]2)c2ccccc21 | > 200 | > 200 | > 200 | 0 | 0 | 0 | > 200 | 4 |
| O=C(NCCc1c[nH]c2ccccc12)c1cccs1 |  |  |  | 0 | 0 | 0 |  | 8 |
| O=C(NCc1ccccc1)c1cc(Br)c(Br)[nH]1 | > 200 | > 200 | > 200 | 2 | 0 | 0 | > 200 | 2 |
| CCCCn1c(C(=O)NCCc2c[nH]c3ccccc23)cc(Br)c1Br |  |  |  | 16 | 0 | 2 |  | 16 |
| O=C(NCCc1c[nH]c2ccccc12)c1cncc(Br)c1 |  |  |  | 8 | 0 | 0 |  | 4 |
| O=C(NCCc1c[nH]c2ccccc12)c1cc(Br)c[nH]1 |  |  |  | 128 | 2 | 16 |  | 64 |
| O=C(NCCc1c[nH]c2ccccc12)c1ccc(Br)c(Br)n1 |  |  |  | 128 | 0 | 0 |  | 8 |
| COc1ccc2[nH]cc(CCNC(=O)c3cc(Br)c(Br)[nH]3)c2c1 | > 200 | > 200 | > 200 | 128 | 2 | 8 | > 200 | 128 |
| O=C(NCCc1c[nH]c2ccccc12)c1ccc(Br)o1 |  |  |  | 64 | 0 | 2 |  | 16 |
| O=C(NCCc1c[nH]c2ccccc12)c1cc(Br)c(Br)s1 |  |  |  | 512 | 2 | 16 |  | 32 |
| Cn1cccc1C(=O)NCCc1c[nH]c2ccccc12 |  |  |  | 0 | 0 | 0 |  | 2 |
| O=C(NCCc1c[nH]c2ccccc12)c1cc(Br)c(Br)n1Cc1ccccc1 |  |  |  | 16 | 0 | 2 |  | 8 |
| O=C(NCc1c[nH]c2ccccc12)c1cccc(Br)n1 |  |  |  | 32 | 0 | 0 |  | 32 |
| Cn1c(C(=O)NCCc2c[nH]c3ccccc23)cc(Br)c1Br |  |  |  | 256 | 2 | 16 |  | 32 |
| O=C(NCCc1cn(Cc2ccccc2)c2ccccc12)c1cc(Br)c(Br)[nH]1 | > 200 | > 200 | > 200 | 0 | 0 | 0 | > 200 | 0 |
| O=C(NCCc1c[nH]c2ccccc12)c1ccc[nH]1 |  |  |  | 0 | 0 | 2 |  | 2 |
| O=C(NCCc1c[nH]c2ccc(O)cc12)c1cc(Br)c(Br)[nH]1 | > 200 | > 200 | > 200 | 8 | 4 | 4 | > 200 | 4 |
| O=C(NCCc1c[nH]c2ccccc12)c1cc(Br)c(Br)o1 |  |  |  | 512 | 2 | 16 |  | 64 |
| Cn1cc(Br)cc1C(=O)NCCc1c[nH]c2ccccc12 |  |  |  | 4 | 2 | 4 |  | 32 |
| O=C(NCCc1csc2ccccc12)c1cc(Br)c(Br)[nH]1 | > 200 | > 200 | > 200 | 16 | 4 | 8 | > 200 | 32 |
| O=C(NCCc1c[nH]cn1)c1cc(Br)c(Br)[nH]1 | > 200 | > 200 | > 200 | 0 | 0 | 0 | > 200 | 8 |
